Key:
[1] = biological target: T1, Serine/threonine-protein kinase LATS1 (Homo sapiens) (UniProt O95835); test: Competitive binding affinity to LATS1 (unknown origin) at 10 uM in presence of ATP relative to control
T1 sequence (whole entry): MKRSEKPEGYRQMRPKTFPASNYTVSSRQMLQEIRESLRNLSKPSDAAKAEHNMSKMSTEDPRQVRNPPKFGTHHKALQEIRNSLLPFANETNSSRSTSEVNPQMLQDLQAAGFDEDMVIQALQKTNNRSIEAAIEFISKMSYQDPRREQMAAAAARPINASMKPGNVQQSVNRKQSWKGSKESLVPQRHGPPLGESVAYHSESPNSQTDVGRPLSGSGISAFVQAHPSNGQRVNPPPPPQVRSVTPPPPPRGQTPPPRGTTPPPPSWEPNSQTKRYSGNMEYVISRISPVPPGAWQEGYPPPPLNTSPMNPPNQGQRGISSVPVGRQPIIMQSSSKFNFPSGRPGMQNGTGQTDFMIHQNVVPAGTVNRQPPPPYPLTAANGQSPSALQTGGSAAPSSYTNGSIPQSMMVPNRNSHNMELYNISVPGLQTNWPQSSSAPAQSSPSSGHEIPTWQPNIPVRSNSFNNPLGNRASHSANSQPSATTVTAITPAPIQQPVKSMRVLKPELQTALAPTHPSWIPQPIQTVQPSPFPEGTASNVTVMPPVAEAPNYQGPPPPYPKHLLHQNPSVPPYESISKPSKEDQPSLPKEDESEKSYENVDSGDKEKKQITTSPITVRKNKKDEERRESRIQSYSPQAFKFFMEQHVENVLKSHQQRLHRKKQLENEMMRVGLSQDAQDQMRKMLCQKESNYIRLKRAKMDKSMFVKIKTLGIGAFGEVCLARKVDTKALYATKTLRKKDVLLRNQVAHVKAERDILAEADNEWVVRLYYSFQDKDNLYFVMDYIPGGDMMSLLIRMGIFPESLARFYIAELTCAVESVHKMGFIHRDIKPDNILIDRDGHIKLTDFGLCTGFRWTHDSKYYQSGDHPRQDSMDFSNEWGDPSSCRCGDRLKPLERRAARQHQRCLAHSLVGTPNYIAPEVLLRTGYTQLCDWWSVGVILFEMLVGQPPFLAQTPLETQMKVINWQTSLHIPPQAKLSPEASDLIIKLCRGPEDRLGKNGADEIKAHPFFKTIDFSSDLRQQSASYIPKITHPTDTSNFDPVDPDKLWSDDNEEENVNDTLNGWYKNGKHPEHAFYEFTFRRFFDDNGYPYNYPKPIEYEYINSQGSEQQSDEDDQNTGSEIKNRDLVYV

[2] = biological target: T2, NUAK family SNF1-like kinase 1 (Homo sapiens) (UniProt O60285); test: Competitive binding affinity to ARK5 (unknown origin) at 10 uM in presence of ATP relative to control
T2 sequence (whole entry): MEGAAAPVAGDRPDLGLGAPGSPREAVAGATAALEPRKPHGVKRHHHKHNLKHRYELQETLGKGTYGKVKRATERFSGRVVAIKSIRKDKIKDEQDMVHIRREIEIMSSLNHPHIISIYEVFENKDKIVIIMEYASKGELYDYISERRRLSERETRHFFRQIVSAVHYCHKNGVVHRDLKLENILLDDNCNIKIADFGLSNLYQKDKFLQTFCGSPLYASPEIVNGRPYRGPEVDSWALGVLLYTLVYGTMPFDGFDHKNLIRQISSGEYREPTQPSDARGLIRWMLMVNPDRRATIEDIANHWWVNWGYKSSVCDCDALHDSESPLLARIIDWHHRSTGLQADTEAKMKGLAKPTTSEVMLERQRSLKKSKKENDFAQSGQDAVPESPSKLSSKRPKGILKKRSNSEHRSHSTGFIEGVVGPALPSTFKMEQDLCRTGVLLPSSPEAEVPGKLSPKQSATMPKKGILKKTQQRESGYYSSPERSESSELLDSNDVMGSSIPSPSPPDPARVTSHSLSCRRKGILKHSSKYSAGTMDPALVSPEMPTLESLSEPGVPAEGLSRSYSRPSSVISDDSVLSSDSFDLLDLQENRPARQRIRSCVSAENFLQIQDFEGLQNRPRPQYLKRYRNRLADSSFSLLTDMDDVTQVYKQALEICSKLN

[3] = biological target: Non-receptor tyrosine-protein kinase TYK2 (Homo sapiens) (UniProt P29597); test: Competitive binding affinity to TYK2 kinase domain 2 (unknown origin) at 10 uM in presence of ATP relative to control
[4] = test system: Epidermal growth factor receptor (Homo sapiens), P00533 [G719S]; test: Competitive binding affinity to EGFR G719S mutant (unknown origin) at 10 uM in presence of ATP relative to control
How it was run: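 In vitro ATP-site competition binding assay, part of profiling against a diverse panel of 128 kinases. Each compound was tested at a single concentration of 10 µM. Kinome selectivity was summarized as S15 selectivity scores.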

[5] = biological target: Vascular endothelial growth factor receptor 1 (Homo sapiens) (UniProt P17948); test: Competitive binding affinity to FLT1 (unknown origin) at 10 uM in presence of ATP relative to control
Chain of Vascular endothelial growth factor receptor 1 (Homo sapiens) (P17948 whole entry): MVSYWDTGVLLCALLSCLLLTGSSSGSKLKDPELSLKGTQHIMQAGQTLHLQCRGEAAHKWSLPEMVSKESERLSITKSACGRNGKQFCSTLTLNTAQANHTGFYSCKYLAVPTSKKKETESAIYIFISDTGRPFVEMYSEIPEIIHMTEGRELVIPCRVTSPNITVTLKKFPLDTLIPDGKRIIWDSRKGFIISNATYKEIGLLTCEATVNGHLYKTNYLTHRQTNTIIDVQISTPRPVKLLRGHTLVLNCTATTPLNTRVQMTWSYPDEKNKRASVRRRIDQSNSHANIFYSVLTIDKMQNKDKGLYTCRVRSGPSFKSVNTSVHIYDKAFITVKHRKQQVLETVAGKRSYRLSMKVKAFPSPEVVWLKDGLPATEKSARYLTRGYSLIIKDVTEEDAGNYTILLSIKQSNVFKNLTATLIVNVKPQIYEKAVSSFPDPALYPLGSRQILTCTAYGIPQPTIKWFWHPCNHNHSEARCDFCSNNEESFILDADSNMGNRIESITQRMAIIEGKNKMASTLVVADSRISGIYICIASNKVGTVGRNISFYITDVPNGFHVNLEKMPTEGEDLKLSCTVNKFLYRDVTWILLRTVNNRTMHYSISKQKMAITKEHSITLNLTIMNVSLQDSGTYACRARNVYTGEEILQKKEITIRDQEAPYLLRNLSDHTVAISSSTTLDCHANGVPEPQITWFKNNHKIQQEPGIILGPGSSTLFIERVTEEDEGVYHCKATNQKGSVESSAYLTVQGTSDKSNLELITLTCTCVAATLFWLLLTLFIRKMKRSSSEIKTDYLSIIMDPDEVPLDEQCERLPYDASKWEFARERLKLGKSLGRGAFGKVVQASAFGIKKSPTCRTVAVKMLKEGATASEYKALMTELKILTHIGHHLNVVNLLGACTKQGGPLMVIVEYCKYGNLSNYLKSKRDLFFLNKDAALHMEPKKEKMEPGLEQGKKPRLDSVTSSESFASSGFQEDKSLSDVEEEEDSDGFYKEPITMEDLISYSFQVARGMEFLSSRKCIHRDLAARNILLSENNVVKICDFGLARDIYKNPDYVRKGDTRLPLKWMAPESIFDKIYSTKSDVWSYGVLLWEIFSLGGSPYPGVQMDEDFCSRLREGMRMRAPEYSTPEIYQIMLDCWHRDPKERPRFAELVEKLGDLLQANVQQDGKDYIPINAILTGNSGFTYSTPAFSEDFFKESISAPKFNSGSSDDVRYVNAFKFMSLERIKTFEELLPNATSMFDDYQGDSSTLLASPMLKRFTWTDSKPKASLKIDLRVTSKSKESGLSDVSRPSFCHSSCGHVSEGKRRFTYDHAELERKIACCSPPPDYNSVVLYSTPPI

Chain of Non-receptor tyrosine-protein kinase TYK2 (Homo sapiens) (P29597 whole entry, the tested form may be a part): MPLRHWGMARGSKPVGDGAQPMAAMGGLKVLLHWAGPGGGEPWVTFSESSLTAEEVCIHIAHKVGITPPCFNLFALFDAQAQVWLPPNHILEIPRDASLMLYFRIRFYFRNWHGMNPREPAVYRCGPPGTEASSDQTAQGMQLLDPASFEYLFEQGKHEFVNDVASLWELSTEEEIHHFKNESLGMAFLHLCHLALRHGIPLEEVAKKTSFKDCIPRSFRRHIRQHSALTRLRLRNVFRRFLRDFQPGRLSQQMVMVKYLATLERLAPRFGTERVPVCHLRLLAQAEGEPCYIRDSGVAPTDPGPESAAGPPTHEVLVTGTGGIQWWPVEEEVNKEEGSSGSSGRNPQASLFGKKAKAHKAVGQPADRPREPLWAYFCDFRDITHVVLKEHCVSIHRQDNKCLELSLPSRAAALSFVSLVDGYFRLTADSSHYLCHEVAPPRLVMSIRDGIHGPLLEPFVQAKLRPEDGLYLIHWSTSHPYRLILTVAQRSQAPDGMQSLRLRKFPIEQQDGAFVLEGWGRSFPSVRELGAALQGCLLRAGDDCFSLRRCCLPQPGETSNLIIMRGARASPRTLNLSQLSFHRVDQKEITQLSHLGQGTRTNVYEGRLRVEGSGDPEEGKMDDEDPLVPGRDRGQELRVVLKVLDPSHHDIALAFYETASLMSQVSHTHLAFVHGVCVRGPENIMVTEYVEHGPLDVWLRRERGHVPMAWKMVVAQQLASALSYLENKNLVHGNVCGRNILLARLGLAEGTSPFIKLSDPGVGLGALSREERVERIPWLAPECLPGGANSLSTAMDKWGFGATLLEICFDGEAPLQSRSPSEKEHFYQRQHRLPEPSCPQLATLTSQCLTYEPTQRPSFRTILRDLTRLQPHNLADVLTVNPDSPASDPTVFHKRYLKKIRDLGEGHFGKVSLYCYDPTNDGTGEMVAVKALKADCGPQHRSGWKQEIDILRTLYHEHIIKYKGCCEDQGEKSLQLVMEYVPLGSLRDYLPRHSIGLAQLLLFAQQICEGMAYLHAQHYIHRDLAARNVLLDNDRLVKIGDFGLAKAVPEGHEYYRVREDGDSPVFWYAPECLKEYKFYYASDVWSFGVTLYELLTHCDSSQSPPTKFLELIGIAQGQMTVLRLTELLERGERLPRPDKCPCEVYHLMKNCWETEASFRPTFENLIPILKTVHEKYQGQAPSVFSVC
Chain of Epidermal growth factor receptor (Homo sapiens), P00533 [G719S] (P00533 whole entry G719S): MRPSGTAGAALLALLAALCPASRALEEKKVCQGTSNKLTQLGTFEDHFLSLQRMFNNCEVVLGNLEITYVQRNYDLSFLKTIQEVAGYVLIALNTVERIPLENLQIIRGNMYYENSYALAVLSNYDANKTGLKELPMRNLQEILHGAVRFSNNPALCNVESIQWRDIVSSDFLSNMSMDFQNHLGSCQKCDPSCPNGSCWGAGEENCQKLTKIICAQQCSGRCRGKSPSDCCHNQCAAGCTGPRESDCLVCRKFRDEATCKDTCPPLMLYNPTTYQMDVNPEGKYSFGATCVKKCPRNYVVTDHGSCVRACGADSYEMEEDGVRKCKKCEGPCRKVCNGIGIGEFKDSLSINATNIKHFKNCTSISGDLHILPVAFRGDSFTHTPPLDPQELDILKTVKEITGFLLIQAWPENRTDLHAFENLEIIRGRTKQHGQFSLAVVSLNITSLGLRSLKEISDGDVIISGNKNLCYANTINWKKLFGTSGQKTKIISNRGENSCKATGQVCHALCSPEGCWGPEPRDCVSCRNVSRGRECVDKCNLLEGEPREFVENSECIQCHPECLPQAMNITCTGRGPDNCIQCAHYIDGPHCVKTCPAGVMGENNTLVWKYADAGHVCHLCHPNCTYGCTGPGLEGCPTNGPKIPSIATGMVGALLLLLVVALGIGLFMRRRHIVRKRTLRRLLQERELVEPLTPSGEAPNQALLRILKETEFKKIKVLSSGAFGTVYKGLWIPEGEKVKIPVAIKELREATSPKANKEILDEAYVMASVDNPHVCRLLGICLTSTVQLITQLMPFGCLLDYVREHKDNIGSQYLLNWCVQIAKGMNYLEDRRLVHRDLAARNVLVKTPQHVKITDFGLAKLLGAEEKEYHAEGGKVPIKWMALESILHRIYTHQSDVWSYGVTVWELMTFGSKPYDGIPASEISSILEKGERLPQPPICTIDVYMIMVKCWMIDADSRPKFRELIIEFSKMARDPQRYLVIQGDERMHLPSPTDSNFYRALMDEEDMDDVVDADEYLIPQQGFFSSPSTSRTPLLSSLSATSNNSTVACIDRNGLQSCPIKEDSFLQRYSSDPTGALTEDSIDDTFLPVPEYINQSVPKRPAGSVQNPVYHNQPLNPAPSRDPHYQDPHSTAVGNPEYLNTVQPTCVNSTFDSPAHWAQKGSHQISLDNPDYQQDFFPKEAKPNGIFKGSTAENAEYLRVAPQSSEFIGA

inhibition [1] [%] | inhibition [2] [%] | inhibition [3] [%] | inhibition [4] [%] | inhibition [5] [%] | Structure (SMILES)
< 50 | 74 | < 50 | < 50 | 71 | O[C@H]1CC[C@H](Nc2nccc(-n3ncc4ccccc43)n2)CC1
< 50 | < 50 | < 50 | < 50 | < 50 | O[C@H]1CC[C@H](Nc2nccc(-n3ccc4ccccc43)n2)CC1
 |  | 86 | < 50 | 95 | O[C@H]1CC[C@H](Nc2nccc(-c3n[nH]c4ccccc34)n2)CC1
< 50 | 72 | < 50 | < 50 | 82 | O[C@H]1CC[C@H](Nc2nccc(-n3nnc4ccccc43)n2)CC1
